Data reported in ChEMBL document CHEMBL1687708, “Efficacy of oritavancin in a murine model of Bacillus anthracis spore inhalation anthrax” (Antimicrob Agents Chemother, 2008).
Values after ≈ are worked out from the molar mass of the structure shown.

Columns and labels:
Format in all cases: functional
Bacillus cereus [1] = assay: Antimicrobial activity against Bacillus cereus ATCC 4342 selected after 20 daily cycles of drug selection followed by 5 days of nonselective growth by broth microdilution method; settings: ATCC 4342, 120 h
Method in brief: (§1)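 B. cereus ATCC 4342 went through stepwise selection for 20 cycles in cation-adjusted Mueller-Hinton broth with doubling drug dilutions. Each cycle was seeded from the previous day's 0.5× MIC wells, in two independent rounds per drug. Selectants showing a fourfold or greater MIC rise were passaged 5 days without drug. Their MICs were then read alongside the parent strain. Oritavancin assays carried 0.002% polysorbate 80 throughout.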

Bacillus cereus [2] = assay: Ratio of MIC for Bacillus cereus ATCC 4342 selected after 20 daily cycles of drug selection followed by 5 days of nonselective growth to MIC for Bacillus cereus ATCC 4342; method in brief: as §1
Bacillus cereus [3] = assay: Antimicrobial activity against Bacillus cereus ATCC 4342 by broth microdilution method; method in brief: as §1

Row | Structure (SMILES) | MIC (Bacillus cereus [1]) [µg/mL] | Ratio (Bacillus cereus [2]) | MIC (Bacillus cereus [3]) [µg/mL]
1 | CC1(C)S[C@@H]2[C@H](NC(=O)Cc3ccccc3)C(=O)N2[C@H]1C(=O)O [PENICILLIN G] | > 0.06 | >8 | 0.008 (≈ 0.0239 µM)
2 | CO[C@H]1/C=C/O[C@@]2(C)Oc3c(C)c(O)c4c(O)c(c(/C=N/N5CCN(C)CC5)c(O)c4c3C2=O)NC(=O)/C(C)=C\C=C\[C@H](C)[C@H](O)[C@@H](C)[C@@H](O)[C@@H](C)[C@H](OC(C)=O)[C@@H]1C [RIFAMPIN] | 0.25 (≈ 0.304 µM) | 8 | 0.03 (≈ 0.0365 µM)
